Reference: publication PMC5655776 (Journal of Clinical Pharmacology, 2017)
Where two headings read alike, the source gives them in different places. One block for each compound: values may come before it.

Key:
[1] = assay type: in vivo, human; conditions: for MRAUCinf (metabolite‐to‐parent ratio for AUC): corrected for molecular weight, geometric mean (geometric %CV)
[2] = Urinary excretion and renal clearance of ertugliflozin and metabolites; assay type: in vivo, human; conditions: subjects with normal renal function
[3] = tested on: urinary glucose excretion; test: Change from baseline in 24-hour urinary glucose excretion; assay type: in vivo, human; conditions: for Change from baseline to day 1 in 24‐hour urinary glucose excretion, geometric mean / Change from baseline to day 1 in 24‐hour urinary glucose excretion, mean (SD) / Change from baseline to day 1 in 24‐hour urinary glucose excretion, median: 15 mg single oral dose
Summary of the method: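 Single oral 15 mg dose given as three 5-mg tablets after a 4-hour fast. Baseline urine was collected on day –2 (–48 to –24 h) and post-dose urine in 0‑4, 4‑8, 8‑12 and 12‑24 h intervals, with glucose measured centrally. 24-h UGE is the sum of the intervals. Log-transformed change was compared by 1-way ANOVA against T2DM with normal renal function, without plasma glucose correction. eGFR bands: mild 60‑89, moderate 30‑59 mL/min.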

[4] = as high as 300 mg (single dose), 100 mg once daily (up to 14 days), 25 mg once daily (up to 12 weeks); ref data on file, 9, 10; cited from earlier work
[5] = cited from earlier work
[6] = tested on: SGLT2‐mediated glucose transport; test: 24-hour inhibition of glucose reabsorption; assay type: in vivo, human; conditions: day 1
[7] = tested on: T2DM and healthy subjects; test: Safety and tolerability of a single 15-mg dose; assay type: in vivo, human
Summary of the method: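 Open-label, nonrandomized single oral 15 mg dose (three 5-mg tablets) after a 4-hour fast. Usual antihyperglycemic agents were given 4 h post-dose. AEs were recorded throughout and coded with MedDRA 17.1. ECGs were taken at screening, predose and day 5. Sitting and supine/standing blood pressure and pulse were taken predose and at 1, 2, 4 and 96 h post-dose.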

[8] = major circulating metabolites of ertugliflozin; cited from earlier work
[9] = T2DM, moderate renal impairment
[10] = single 15‐mg dose, all renal function groups

Compound: CCOc1ccc(Cc2cc([C@]34OC[C@](CO)(O3)[C@@H](O)[C@H](O)[C@H]4O)ccc2Cl)cc1 [ertugliflozin, Ertugliflozin]
Tmax ([1]; human, plasma, po, 15 mg, median tmax, 15 mg single oral dose, across all groups): 1 to 1.51 h
predicted mean (90%CI) AUC from log‐linear regression vs BSA‐unnormalized eGFR ([1]; mild renal impairment (eGFR = 75 mL/min)): 1585 (1461‐1719) ng·h/mL
predicted mean (90%CI) AUC from log‐linear regression vs BSA‐unnormalized eGFR ([1]; moderate renal impairment (eGFR = 45 mL/min)): 1875 (1698‐2071) ng·h/mL
predicted mean (90%CI) AUC from log‐linear regression vs BSA‐unnormalized eGFR ([1]; normal renal function (eGFR = 105 mL/min)): 1340 (1194‐1503) ng·h/mL
predicted mean (90%CI) AUC from log‐linear regression vs BSA‐unnormalized eGFR ([1]; severe renal impairment (eGFR = 15 mL/min)): 2219 (1907‐2581) ng·h/mL
Ae96% [2]: approximately 1%
Change from baseline to day 1 in 24‐hour urinary glucose excretion, geometric mean ([3]; T2DM, mild renal impairment): 35.98 g
Change from baseline to day 1 in 24‐hour urinary glucose excretion, mean (SD) ([3]; T2DM, mild renal impairment): 48.67 (37.72) g
Change from baseline to day 1 in 24‐hour urinary glucose excretion, median ([3]; T2DM, mild renal impairment): 36.4 g
Change from baseline to day 1 in 24‐hour urinary glucose excretion, geometric mean [3, 9]: 27.55 g
Change from baseline to day 1 in 24‐hour urinary glucose excretion, mean (SD) [3, 9]: 32.64 (21.32) g
Change from baseline to day 1 in 24‐hour urinary glucose excretion, median [3, 9]: 28.8 g
Change from baseline to day 1 in 24‐hour urinary glucose excretion, geometric mean ([3]; T2DM, normal renal function): 72.31 g
Change from baseline to day 1 in 24‐hour urinary glucose excretion, mean (SD) ([3]; T2DM, normal renal function): 75.12 (24.36) g
Change from baseline to day 1 in 24‐hour urinary glucose excretion, median ([3]; T2DM, normal renal function): 68.1 g
Change from baseline to day 1 in 24‐hour urinary glucose excretion, geometric mean ([3]; T2DM, severe renal impairment): 10.09 g
Change from baseline to day 1 in 24‐hour urinary glucose excretion, mean (SD) ([3]; T2DM, severe renal impairment): 11.29 (5.81) g
Change from baseline to day 1 in 24‐hour urinary glucose excretion, median ([3]; T2DM, severe renal impairment): 10.3 g
Change from baseline to day 1 in 24‐hour urinary glucose excretion, geometric mean ([3]; healthy, normal renal function): 46.33 g
Change from baseline to day 1 in 24‐hour urinary glucose excretion, mean (SD) ([3]; healthy, normal renal function): 48.16 (14.04) g
Change from baseline to day 1 in 24‐hour urinary glucose excretion, median ([3]; healthy, normal renal function): 45.8 g
change from baseline in 24‐hour UGE, 1‐way ANOVA ([3]; T2DM, mild renal impairment): 36.0 g
change from baseline in 24‐hour UGE, 1‐way ANOVA [3, 9]: 27.6 g
change from baseline in 24‐hour UGE, 1‐way ANOVA ([3]; T2DM, normal renal function): 72.3 g
change from baseline in 24‐hour UGE, 1‐way ANOVA ([3]; T2DM, severe renal impairment): 10.1 g
tolerability of higher oral doses [4]: well tolerated
Urinary excretion of unchanged drug, share of elimination ([5]; human absorption, distribution, metabolism, and excretion studies): 1.5%
median time to maximum concentration (tmax) ([5]; oral administration, fasted state, ref data on file, 15, 16): approximately 1 hour
terminal elimination half‐life (t1/2) ([5]; oral administration, ref data on file, 15, 16): approximately 17 hours
dose proportionality in exposure (AUC and Cmax) ([5]; over the range of 0.5 to 300 mg, ref data on file, 15, 16): dose proportionality
geometric mean change from baseline in 24‐hour percentage inhibition of glucose reabsorption ([6]; T2DM, mild renal impairment): 25.58%
geometric mean change from baseline in 24‐hour percentage inhibition of glucose reabsorption [6, 9]: 28.84%
geometric mean change from baseline in 24‐hour percentage inhibition of glucose reabsorption ([6]; T2DM, normal renal function): 33.34%
geometric mean change from baseline in 24‐hour percentage inhibition of glucose reabsorption ([6]; T2DM, severe renal impairment): 24.25%
geometric mean change from baseline in 24‐hour percentage inhibition of glucose reabsorption ([6]; healthy subjects): 29.19%
subjects experiencing hypoglycemia ([7]; T2DM mild renal impairment group, receiving glyburide): 1 subject
subjects experiencing hypoglycemia ([7]; T2DM severe renal impairment group, receiving long‐acting insulin): 2 subjects
subjects experiencing hypoglycemia ([7]; all groups (n = 36)): 3 subjects
intensity of AEs ([7]; single 15‐mg dose, all AEs): mild
deaths, serious AEs, severe AEs, discontinuations due to AEs [7, 10]: no deaths, serious AEs, severe AEs, or temporary or permanent discontinuations due to AEs
laboratory findings, vital signs, ECG findings [7, 10]: no abnormal laboratory findings or changes in vital signs (including postural changes) or ECG findings of clinical significance
tolerability [7, 10]: well tolerated

median tmax range of metabolites ([1]; after ertugliflozin 15 mg, across all groups): 2 to 4 h
MRAUCinf (metabolite‐to‐parent ratio for AUC) ([1]; T2DM, mild renal impairment): 0.98 (45)
MRAUCinf (metabolite‐to‐parent ratio for AUC) [1, 9]: 1.26 (52)
MRAUCinf (metabolite‐to‐parent ratio for AUC) ([1]; T2DM, normal renal function): 0.93 (39)
MRAUCinf (metabolite‐to‐parent ratio for AUC) ([1]; T2DM, severe renal impairment): 1.03 (37)
MRAUCinf (metabolite‐to‐parent ratio for AUC) ([1]; healthy, normal renal function): 0.64 (29)
Compound: CCOc1ccc(Cc2cc([C@]34OC[C@](CO)(O3)[C@@H](O)[C@H](O[C@@H]3O[C@H](C(=O)O)[C@@H](O)[C@H](O)[C@H]3O)[C@H]4O)ccc2Cl)cc1 [PF‐06481944, 3‐O‐β‐glucuronide]
pharmacological activity of metabolite [8]: pharmacologically inactive
